We go through 13 compounds from paper PMC4177335 (ChemMedChem, 2014).

Entries after “also recorded” stand apart in the source; their conditions may differ. Where two headings read alike, the source gives them in different places.

Series [1] deals with HepG2 cells. The experiment in a line: In vitro cytotoxicity assay. The series is classed as cell-based, human. The following applies: for HepG2/Pf3D7: ratio HepG2 IC50 / Pf3D7 IC50; for IC50: read-out: HepG2 IC50.
For series [2] the following is noted: cited from earlier work.
Series [3] concerns histone H3K9me3. The experiment in a line: Parasite histone methylation analysis. The series is classed as cell-based, P. falciparum 3D7. The following applies: 5-fold IC50, 12 hours, relative to DMSO control. The method in brief:
(§1)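 3D7 cultures were exposed for 12 h to test compound, chloroquine or DMSO vehicle. Infected blood was saponin-treated (0.15% in PBS) to remove red cells, and freed parasites were lysed by bath sonication in 2% SDS for Western blot. Trimethyl-specific bands were quantified by densitometry, normalized to core histone H3 signal and expressed relative to DMSO-treated parasites.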

For series [4], the system named is P. falciparum 3D7 strain parasites. The series can be described thus: In vitro P. falciparum growth and proliferation assay. The series is classed as cell-based, Plasmodium falciparum. Particulars: for IC50: read-out: Pf3D7 IC50; for fold reduction in Pf3D7 activity: versus the comparator analogue named in the sentence.
The subject of series [5] is chloroquine-sensitive and chloroquine-resistant parasites. The following applies: ref [13]; cited from earlier work.
The subject of series [6] is highly synchronized P. falciparum parasites. Particulars: throughout the intraerythrocytic life cycle; ref [13]; cited from earlier work.
Series [7] has as its system histone H3K9me3. Particulars: ref [13]; cited from earlier work.
The conditions of series [8]: microsomes, cited from earlier work.
The conditions of series [9]: cited from earlier work. The source holds these as a separate data set.
The conditions of series [10]: ref [21]; cited from earlier work.
Series [11] deals with HepG2 cells. Particulars: Table 5; ref [21]; cited from earlier work.
Series [12] concerns histone H3K4me3. The following applies: ref [13]; cited from earlier work.
For series [13], the system named is histone H3K4me3. The series can be described thus: Parasite histone methylation analysis. Particulars: 5-fold IC50, 12 hours, relative to DMSO control. The series is classed as cell-based, P. falciparum 3D7. The method, boiled down:
as §1

[14] abbreviates: Plasmodium falciparum, 3D7, 72 h.
Setting [15] is: HepG2 cells, three days, CellTiterBlue.
[16] abbreviates: P. falciparum 3D7 strain, three-day SYBR Green I assay.

Take `COc1cc2nc(N3CCCN(C)CC3)nc(NC3CCN(Cc4ccccc4)CC3)c2cc1OC` [Compound 1, (1-Benzyl-4-piperidyl)[6,7-dimethoxy-2-(4-methyl-1,4-diazepin-1-yl)-4-quinazolinyl]amine]: in the series on HepG2 cells [1], the HepG2/Pf3D7 is on record as 110.6. Also, the “logD pH 3” value in series [2] (pH 3) is recorded as 0.5. Moreover, the “logD pH 7.4” value in [2] (pH 7.4) was 5. In addition, the “H3K9me3 levels in treated parasites” value in the series with histone H3K9me3 [3] was “decreased”. Further, in series [4] (setting [14]), the IC50 came out at 0.0434 µM. Further, in series [5], the “potency against chloroquine-sensitive versus chloroquine-resistant parasites” value is given as “equally potent”. For the same compound, the killing phenotype result in [6] is listed as “fast killing phenotype”. In the series on histone H3K9me3 [7], the “H3K9me3 levels of the parasite” value is recorded as “decrease”. In series [8], the “rat microsome t1/2” value is 0.883 h. In series [8] (rat), the “in vitro CLint” value is 33 μl/min/mg protein. For the same compound, the “solubility pH 2” value in [9] (pH 2) was >100 μg/ml. Besides, the “solubility pH 6.5” value in [9] (pH 6.5) is listed as >100 μg/ml. The “rat plasma t1/2” value in series [10] is >4 h. Further, the HepG2/3D7 in the series with HepG2 cells [11] is reported as 110.6. Besides, the “H3K4me3 levels of the parasite” value in the series on histone H3K4me3 [12] is “decrease; also recorded: reduced”. Besides, the “H3K4me3 levels in treated parasites” value with histone H3K4me3 [13] is “decreased”.
Consider `COc1cc2nc(N3CCN(c4ccccn4)CC3)nc(N(C)C3CCN(Cc4ccccc4)CC3)c2cc1OC` [Compound 63, (1-Benzyl-4-piperidyl)-N-methyl{6,7-dimethoxy-2-[4-(2-pyridyl)-1-piperazinyl]-4-quinazolinyl}amine], for which the IC50 with HepG2 cells [1] (Homo sapiens, HepG2, 72 h) is 9.6 µM; in series [4] (setting [14]) it was 0.472 µM. In the series with HepG2 cells [1], the HepG2/Pf3D7 stood at 20.4. The “fold reduction in Pf3D7 activity” value in [4] is given as 10-20 fold.
As to “(1-Benzyl-4-piperidyl){6,7-dimethoxy-2-[4-(2-pyridyl)-1-piperazinyl]-4-quinazolinyl}amine [Compound 75]”, in the series with HepG2 cells [1], the HepG2/Pf3D7 worked out at 14.2. The IC50 in the series with HepG2 cells [1] (setting [15]) amounted to 5 µM; in [4] (setting [16]), 0.354 µM.
Take `COc1cc2nc(N3CCCCC3)nc(N(C)C3CCN(Cc4ccccc4)CC3)c2cc1OC` [Compound 61, (1-Benzyl-4-piperidyl)-N-methyl(6,7-dimethoxy-2-piperidino-4-quinazolinyl)amine]: the 50% inhibitory concentration (IC50) in the series on HepG2 cells [1] (Homo sapiens, HepG2, 72 h) stood at 8.1 µM; in [4] (setting [14]), 0.495 µM. Further, in the series with HepG2 cells [1], the HepG2/Pf3D7 is reported as 16.4. In addition, in series [4], the “fold reduction in Pf3D7 activity” value was 10-20 fold.
For the compound `CN1CCCN(c2nc(NC3CCN(Cc4ccccc4)CC3)c3ccccc3n2)CC1` [Compound 73, (1-Benzyl-4-piperidyl)[2-(4-methyl-1,4-diazepin-1-yl)-4-quinazolinyl]amine], the HepG2/Pf3D7 in the series on HepG2 cells [1] is 69.6. For the same compound, the concentration for half-maximal inhibition (IC50) was determined as 7 µM in the series with HepG2 cells [1] (setting [15]) and 0.101 µM in series [4] (setting [16]).
As to `COc1cc2nc(N3CCN(C)CC3)nc(NC(C)C)c2cc1OC` [Compound 51, (Isopropyl)[6,7-dimethoxy-2-(4-methyl-1-piperazinyl)-4-quinazolinyl]amine], the IC50 in [4] (setting [14]) is > 0.3 µM. In addition, the “fold reduction in Pf3D7 activity” value in series [4] is 7-17 fold.
With `c1ccc(CN2CCC(Nc3nc(N4CCCCC4)nc4ccccc34)CC2)cc1` [Compound 74, (1-Benzyl-4-piperidyl)(2-piperidino-4-quinazolinyl)amine], in [4] (setting [14]), the 50% inhibitory concentration (IC50) was 0.385 µM.
Regarding `COc1cc2nc(N3CCCN(C)CC3)nc(OC3CCN(Cc4ccccc4)CC3)c2cc1OC` [Compound 65, 4-(1-Benzyl-4-piperidyloxy)-6,7-dimethoxy-2-(4-methyl-1,4-diazepin-1-yl)quinazoline], the HepG2/Pf3D7 in the series with HepG2 cells [1] is recorded as 5.4. Also, the IC50 in the series on HepG2 cells [1] (setting [15]) came to 7.9 µM; in [4] (setting [16]) it was 1.46 µM.
Regarding `COc1cc2nc(N3CCCN(C)CC3)nc(N(C)C3CCN(Cc4ccccc4)CC3)c2cc1OC` [Compound 60, (1-Benzyl-4-piperidyl)-N-methyl[6,7-dimethoxy-2-(4-methyl-1,4-diazepin-1-yl)-4-quinazolinyl]amine], the HepG2/Pf3D7 with HepG2 cells [1] is 37.9. The IC50 worked out at 6 µM in the series on HepG2 cells [1] (setting [15]) and 0.159 µM in [4] (setting [16]). Further, the “fold reduction in Pf3D7 activity” value in [4] is listed as 10-20 fold.
Turning to `CCN(CC)CCCC(C)Nc1ccnc2cc(Cl)ccc12` (stereo not drawn) [chloroquine], the “H3K9me3 levels in treated parasites” value in the series with histone H3K9me3 [3] is “slight increase”. Moreover, the “H3K4me3 levels in treated parasites” value in the series on histone H3K4me3 [13] was “slight decrease”.
Consider `COc1cc2nc(N3CCN(c4ccccn4)CC3)nc(OC3CCN(Cc4ccccc4)CC3)c2cc1OC` [Compound 66, 4-(1-Benzyl-4-piperidyloxy)-6,7-dimethoxy-2-[4-(2-pyridyl)-1-piperazinyl]quinazoline], for which the IC50 in the series on HepG2 cells [1] (Homo sapiens, HepG2, 72 h) was 15.7 µM; in series [4] (setting [14]), 2.06 µM. Further, the HepG2/Pf3D7 in the series with HepG2 cells [1] amounted to 7.7.
For the compound `COc1cc2nc(N3C=CC=CC=C3)nc(NC3CCN(Cc4ccccc4)CC3)c2cc1OC` [Compound 4, (1-Benzyl-4-piperidyl)[2-(1-azepinyl)-6,7-dimethoxy-4-quinazolinyl]amine], the “Pf3D7 activity (in words)” value in [4] (P. falciparum 3D7 strain) was “comparable to 1”. In addition, in [4] (setting [14]), the IC50 worked out at 0.0291 µM.
Turning to `COc1cc2nc(N3C=CC=CC=C3)nc(N(C)C3CCN(Cc4ccccc4)CC3)c2cc1OC` [Compound 62, (1-Benzyl-4-piperidyl)-N-methyl[2-(1-azepinyl)-6,7-dimethoxy-4-quinazolinyl]amine], the IC50 turned out to be 5.4 µM with HepG2 cells [1] (Homo sapiens, HepG2, 72 h) and 0.4 µM in [4] (setting [14]). Moreover, the HepG2/Pf3D7 in the series with HepG2 cells [1] turned out to be 13.6. The “fold reduction in Pf3D7 activity” value in [4] is 10-20 fold.
